ChEMBL document CHEMBL2069207, “Polyhydroxylated steroidal glycosides from Paris polyphylla” (J Nat Prod, 2012)
The source made the active and inactive calls. No cut-off for these calls is given here.

Key:
[1] = system: CCRF-CEM; test: Cytotoxicity against human CCRF-CEM cells by XTT assay; assay type: functional, cell-based
In short: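 CCRF-CEM human leukemia cells were exposed to 0.001 to 100 μM to build dose–response curves, read by XTT proliferation assay. IC50 was taken from the curves. Only agents giving at least 80% inhibition in a 100 μM screen were taken forward. An equivalent DMSO concentration was the negative control and viability reference, and doxorubicin was the positive control.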

[2] = system: CCRF-CEM; test: Cytotoxicity against human CCRF-CEM cells at 100 uM by XTT assay; assay type: functional, cell-based
In short: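 Human CCRF-CEM leukemia cells; single fixed concentration of 100 μM. Proliferation inhibition was read by XTT assay and expressed as inhibition rate. Viability was referenced to an equivalent DMSO concentration as negative control. Doxorubicin served as positive control.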

C[C@H](CCC1(O)OC2CC3C4CC=C5C[C@@H](O[C@@H]6O[C@H](CO)C(O[C@@H]7O[C@@H](CO)[C@H](O)[C@H]7O)[C@@H](O)[C@H]6O[C@@H]6O[C@@H](C)[C@H](O)[C@@H](O)[C@H]6O)CC[C@]5(C)C4CC[C@]3(C)C2[C@@H]1C)CO[C@@H]1O[C@H](CO)[C@@H](O)[C@H](O)[C@H]1O (some centres not stated) [PARISAPONIN I]
IC50 [1]: 1230 nM

CC1=C(CC[C@@H](C)CO[C@@H]2O[C@H](CO)[C@@H](O)[C@H](O)[C@H]2O)O[C@H]2C[C@H]3[C@@H]4CC=C5C[C@@H](O[C@@H]6O[C@H](CO)[C@@H](O[C@@H]7O[C@@H](C)[C@H](O[C@@H]8O[C@@H](C)[C@H](O)[C@@H](O)[C@H]8O)[C@@H](O)[C@H]7O)[C@H](O)[C@H]6O[C@@H]6O[C@@H](C)[C@H](O)[C@@H](O)[C@H]6O)CC[C@]5(C)[C@H]4CC[C@]3(C)[C@@H]12
IC50 [1]: 6520 nM

C[C@H](CC[C@@]1(O)O[C@H]2C[C@H]3[C@@H]4CC=C5C[C@@H](O[C@@H]6O[C@H](CO)[C@@H](O)[C@H](O[C@@H]7O[C@H](CO)[C@@H](O)[C@H](O)[C@H]7O)[C@H]6O[C@@H]6O[C@@H](C)[C@H](O)[C@@H](O)[C@H]6O)CC[C@]5(C)[C@H]4CC[C@]3(C)[C@H]2[C@@H]1C)CO[C@@H]1O[C@H](CO)[C@@H](O)[C@H](O)[C@H]1O
IC50 [1]: 1770 nM

CC1=CO[C@@]2(O[C@H]3C[C@H]4[C@@H]5CC=C6C[C@@H](O)C[C@@H](O[C@@H]7O[C@H](CO)[C@@H](O)[C@H](O[C@@H]8OC[C@@H](O)[C@H](O)[C@H]8O)[C@H]7O[C@@H]7O[C@@H](C)[C@H](O)[C@@H](O)[C@H]7O)[C@]6(C)[C@H]5CC[C@]4(C)[C@H]3[C@@H]2CO)[C@@H](O)[C@H]1O[C@@H]1O[C@H](C)[C@H](O)[C@H](O)[C@H]1O
Activity [2]: inactive

CC(C)(O)CC[C@@H](O)[C@](C)(O)[C@H]1CC[C@@]2(O)C3=CC(=O)[C@@H]4C[C@@H](O)[C@@H](O)C[C@]4(C)[C@H]3CC[C@]12C
Activity [2]: inactive

CC1=CO[C@@]2(O[C@H]3C[C@H]4[C@@H]5CC=C6C[C@@H](O)C[C@@H](O[C@@H]7O[C@H](CO)[C@@H](O)[C@H](O[C@@H]8OC[C@@H](O)[C@H](O)[C@H]8O)[C@H]7O[C@@H]7O[C@@H](C)[C@H](O)[C@@H](O)[C@H]7O)[C@]6(C)[C@H]5CC[C@]4(C)[C@H]3[C@@H]2CO[C@@H]2O[C@H](CO)[C@H](O)[C@H](O)[C@H]2O)[C@@H](O)[C@H]1O[C@@H]1O[C@H](C)[C@H](O)[C@H](O)[C@H]1O
Activity [2]: inactive

C[C@H](CC[C@@]1(O)O[C@H]2C[C@H]3[C@@H]4CC=C5C[C@@H](O[C@@H]6O[C@H](CO)[C@@H](O[C@@H]7O[C@@H](C)[C@H](O[C@@H]8O[C@@H](C)[C@H](O)[C@@H](O)[C@H]8O)[C@@H](O)[C@H]7O)[C@H](O)[C@H]6O[C@@H]6O[C@@H](C)[C@H](O)[C@@H](O)[C@H]6O)CC[C@]5(C)[C@H]4CC[C@]3(C)[C@H]2[C@@H]1C)CO[C@@H]1O[C@H](CO)[C@@H](O)[C@H](O)[C@H]1O [DICHOTOMIN]
IC50 [1]: 590 nM

C=C1CO[C@@]2(O[C@H]3C[C@H]4[C@@H]5CC=C6C[C@@H](O)C[C@@H](O[C@@H]7O[C@H](CO)[C@@H](O)[C@H](O[C@@H]8OC[C@@H](O)[C@H](O)[C@H]8O)[C@H]7O[C@@H]7O[C@@H](C)[C@H](O)[C@@H](O)[C@H]7O)[C@]6(C)[C@H]5CC[C@]4(C)[C@H]3[C@@H]2CO[C@@H]2O[C@H](CO)[C@H](O)[C@H](O)[C@H]2O)[C@@H](O)[C@H]1O[C@@H]1O[C@H](C)[C@H](O)[C@H](O)[C@H]1O
Activity [2]: inactive

C[C@H](CC[C@@]1(O)O[C@H]2C[C@H]3[C@@H]4CC=C5C[C@@H](O[C@@H]6O[C@H](CO)[C@@H](O[C@@H]7O[C@@H](CO)[C@H](O)[C@H]7O)[C@H](O)[C@H]6O[C@@H]6O[C@@H](C)[C@H](O)[C@@H](O)[C@H]6O)CC[C@]5(C)[C@H]4CC[C@]3(C)[C@@]2(O)[C@@H]1C)CO[C@@H]1O[C@H](CO)[C@@H](O)[C@H](O)[C@H]1O [PARISYUNNANOSIDE A]
IC50 [1]: 6680 nM

CC(C)(O)C(O)CC[C@](C)(O)[C@H]1CC[C@@]2(O)C3=CC(=O)[C@@H]4C[C@@H](O)[C@@H](O)C[C@]4(C)[C@H]3CC[C@]12C (some centres not stated)
Activity [2]: inactive

COc1cccc2c1C(=O)c1c(O)c3c(c(O)c1C2=O)C[C@@](O)(C(=O)CO)C[C@@H]3O[C@H]1C[C@H](N)[C@H](O)[C@H](C)O1 [DOXORUBICIN]
IC50 [1]: 2140 nM

C[C@@H]1O[C@@H](O[C@H]2[C@H](O[C@@H]3C[C@H](O)CC4=CC[C@H]5[C@@H]6C[C@@H]7O[C@@]8(OC[C@H](C)[C@H](O[C@@H]9O[C@H](C)[C@H](O)[C@H](O)[C@H]9O)[C@@H]8O)[C@@H](CO)[C@@H]7[C@@]6(C)CC[C@@H]5[C@]43C)O[C@H](CO)[C@@H](O)[C@@H]2O[C@@H]2OC[C@@H](O)[C@H](O)[C@H]2O)[C@H](O)[C@H](O)[C@H]1O
Activity [2]: inactive
